Paper PMC9486889 (Japanese Journal of Clinical Oncology, 2022)

Assay: Phase I dose-escalation: DLT/MTD and treatment-emergent adverse events
Assay type: in vivo, Japanese patients
Summary of the method: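 Open-label, non-randomized 3+3 dose escalation, starting at 30 mg oral BIW with planned escalation to 50 mg, in continuous 4-week cycles. The DLT window was 28 days from first dose. DLTs were grade 4 hematologic toxicity, grade ≥3 febrile neutropenia, grade 3 thrombocytopenia with significant bleeding, other grade ≥3 non-hematologic toxicity, or troponin rising on 3 consecutive days. AEs were coded by MedDRA 19.1 and graded by CTCAE 4.03.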

Nc1cc(F)ccc1NC(=O)c1ccc(CNC(=O)/C=C/c2cccnc2)cc1 [HBI-8000, tucidinostat]
Grade 3: Number of patients with at least one TEAE (30 mg BIW (N = 7)): 5 (71.4) n (%) | Grade 3 TEAE: Abdominal pain (30 mg BIW (N = 7)): 0 (0) n (%) | Grade 3 TEAE: Alanine aminotransferase increased (30 mg BIW (N = 7)): 0 (0) n (%) | Grade 3 TEAE: Anaemia (30 mg BIW (N = 7)): 1 (14.3) n (%) | Grade 3 TEAE: Blood creatine phosphokinase increased (30 mg BIW (N = 7)): 1 (14.3) n (%) | Grade 3 TEAE: Enterocolitis (30 mg BIW (N = 7)): 0 (0) n (%) | Grade 3 TEAE: Erythema multiforme (30 mg BIW (N = 7)): 0 (0) n (%) | Grade 3 TEAE: Erythema nodosum (30 mg BIW (N = 7)): 0 (0) n (%) | Grade 3 TEAE: Hyperglycaemia (30 mg BIW (N = 7)): 0 (0) n (%) | Grade 3 TEAE: Hypertriglyceridaemia (30 mg BIW (N = 7)): 0 (0) n (%) | Grade 3 TEAE: Lymphocyte count decreased (30 mg BIW (N = 7)): 1 (14.3) n (%) | Grade 3 TEAE: Neutropenia (30 mg BIW (N = 7)): 1 (14.3) n (%) | Grade 3 TEAE: Parkinsonism (30 mg BIW (N = 7)): 1 (14.3) n (%) | Grade 3 TEAE: Pyrexia (30 mg BIW (N = 7)): 0 (0) n (%) | Grade 3 TEAE: Rash generalized (30 mg BIW (N = 7)): 1 (14.3) n (%) | Grade 3 TEAE: Thrombocytopenia (30 mg BIW (N = 7)): 0 (0) n (%) | Grade 4: Number of patients with at least one TEAE (30 mg BIW (N = 7)): 0 (0) n (%) | Grade 4 TEAE: Abdominal pain (30 mg BIW (N = 7)): 0 (0) n (%) | Grade 4 TEAE: Alanine aminotransferase increased (30 mg BIW (N = 7)): 0 (0) n (%) | Grade 4 TEAE: Anaemia (30 mg BIW (N = 7)): 0 (0) n (%) | Grade 4 TEAE: Blood creatine phosphokinase increased (30 mg BIW (N = 7)): 0 (0) n (%) | Grade 4 TEAE: Enterocolitis (30 mg BIW (N = 7)): 0 (0) n (%) | Grade 4 TEAE: Erythema multiforme (30 mg BIW (N = 7)): 0 (0) n (%) | Grade 4 TEAE: Erythema nodosum (30 mg BIW (N = 7)): 0 (0) n (%) | Grade 4 TEAE: Hyperglycaemia (30 mg BIW (N = 7)): 0 (0) n (%) | Grade 4 TEAE: Hypertriglyceridaemia (30 mg BIW (N = 7)): 0 (0) n (%) | Grade 4 TEAE: Lymphocyte count decreased (30 mg BIW (N = 7)): 0 (0) n (%) | Grade 4 TEAE: Neutropenia (30 mg BIW (N = 7)): 0 (0) n (%) | Grade 4 TEAE: Neutrophil count decreased (30 mg BIW (N = 7)): 0 (0) n (%) | Grade 4 TEAE: Parkinsonism (30 mg BIW (N = 7)): 0 (0) n (%) | Grade 4 TEAE: Pyrexia (30 mg BIW (N = 7)): 0 (0) n (%) | Grade 4 TEAE: Rash generalized (30 mg BIW (N = 7)): 0 (0) n (%) | Grade 4 TEAE: Thrombocytopenia (30 mg BIW (N = 7)): 0 (0) n (%) | Grade 4 TEAE: White blood cell count decreased (30 mg BIW (N = 7)): 0 (0) n (%) | Number of patients with at least one related TEAE (30 mg BIW (N = 7)): 6 (85.7) n (%) | TEAE: Abdominal pain (30 mg BIW (N = 7)): 1 (14.3) n (%) | TEAE: Anaemia (30 mg BIW (N = 7)): 5 (71.4) n (%) | TEAE: Back pain (30 mg BIW (N = 7)): 0 (0) n (%) | TEAE: C-reactive protein increased (30 mg BIW (N = 7)): 1 (14.3) n (%) | TEAE: Decreased appetite (30 mg BIW (N = 7)): 1 (14.3) n (%) | TEAE: Diarrhoea (30 mg BIW (N = 7)): 3 (42.9) n (%) | TEAE: Dysgeusia (30 mg BIW (N = 7)): 2 (28.6) n (%) | TEAE: Fatigue (30 mg BIW (N = 7)): 3 (42.9) n (%) | TEAE: Headache (30 mg BIW (N = 7)): 1 (14.3) n (%) | TEAE: Hypertriglyceridaemia (30 mg BIW (N = 7)): 1 (14.3) n (%) | TEAE: Hyperuricaemia (30 mg BIW (N = 7)): 2 (28.6) n (%) | TEAE: Hypocalcaemia (30 mg BIW (N = 7)): 0 (0) n (%) | TEAE: Hypokalaemia (30 mg BIW (N = 7)): 2 (28.6) n (%) | TEAE: Insomnia (30 mg BIW (N = 7)): 1 (14.3) n (%) | TEAE: Nasopharyngitis (30 mg BIW (N = 7)): 0 (0) n (%) | TEAE: Nausea (30 mg BIW (N = 7)): 1 (14.3) n (%) | TEAE: Neutropenia (30 mg BIW (N = 7)): 1 (14.3) n (%) | TEAE: Neutrophil count decreased (30 mg BIW (N = 7)): 2 (28.6) n (%) | TEAE: Platelet count decreased (30 mg BIW (N = 7)): 3 (42.9) n (%) | TEAE: Pyrexia (30 mg BIW (N = 7)): 1 (14.3) n (%) | TEAE: Thrombocytopenia (30 mg BIW (N = 7)): 2 (28.6) n (%) | TEAE: Weight decreased (30 mg BIW (N = 7)): 1 (14.3) n (%) | TEAE: White blood cell count decreased (30 mg BIW (N = 7)): 3 (42.9) n (%) | TEAEs that led to dose reduction or dose delay (30 mg BIW cohort): four | TEAEs that led to treatment discontinuation (30 mg BIW cohort): two | Dose-limiting toxicities (30 mg BIW cohort, six patients assessed, Cycle 1): no dose-limiting toxicitys | Grade 3: Number of patients with at least one TEAE (40 mg BIW (N = 7)): 4 (57.1) n (%) | Grade 3 TEAE: Abdominal pain (40 mg BIW (N = 7)): 1 (14.3) n (%) | Grade 3 TEAE: Alanine aminotransferase increased (40 mg BIW (N = 7)): 1 (14.3) n (%) | Grade 3 TEAE: Anaemia (40 mg BIW (N = 7)): 0 (0) n (%) | Grade 3 TEAE: Blood creatine phosphokinase increased (40 mg BIW (N = 7)): 0 (0) n (%) | Grade 3 TEAE: Enterocolitis (40 mg BIW (N = 7)): 1 (14.3) n (%) | Grade 3 TEAE: Erythema multiforme (40 mg BIW (N = 7)): 1 (14.3) n (%) | Grade 3 TEAE: Erythema nodosum (40 mg BIW (N = 7)): 1 (14.3) n (%) | Grade 3 TEAE: Hyperglycaemia (40 mg BIW (N = 7)): 1 (14.3) n (%) | Grade 3 TEAE: Hypertriglyceridaemia (40 mg BIW (N = 7)): 1 (14.3) n (%) | Grade 3 TEAE: Lymphocyte count decreased (40 mg BIW (N = 7)): 0 (0) n (%) | Grade 3 TEAE: Neutropenia (40 mg BIW (N = 7)): 0 (0) n (%) | Grade 3 TEAE: Neutrophil count decreased (40 mg BIW (N = 7)): 0 (0) n (%) | Grade 3 TEAE: Parkinsonism (40 mg BIW (N = 7)): 0 (0) n (%) | Grade 3 TEAE: Pyrexia (40 mg BIW (N = 7)): 1 (14.3) n (%) | Grade 3 TEAE: Rash generalized (40 mg BIW (N = 7)): 0 (0) n (%) | Grade 3 TEAE: Thrombocytopenia (40 mg BIW (N = 7)): 2 (28.6) n (%) | Grade 3 TEAE: White blood cell count decreased (40 mg BIW (N = 7)): 1 (14.3) n (%) | Grade 4: Number of patients with at least one TEAE (40 mg BIW (N = 7)): 2 (28.6) n (%) | Grade 4 TEAE: Abdominal pain (40 mg BIW (N = 7)): 0 (0) n (%) | Grade 4 TEAE: Alanine aminotransferase increased (40 mg BIW (N = 7)): 0 (0) n (%) | Grade 4 TEAE: Anaemia (40 mg BIW (N = 7)): 0 (0) n (%) | Grade 4 TEAE: Blood creatine phosphokinase increased (40 mg BIW (N = 7)): 0 (0) n (%) | Grade 4 TEAE: Enterocolitis (40 mg BIW (N = 7)): 0 (0) n (%) | Grade 4 TEAE: Erythema multiforme (40 mg BIW (N = 7)): 0 (0) n (%) | Grade 4 TEAE: Erythema nodosum (40 mg BIW (N = 7)): 0 (0) n (%) | Grade 4 TEAE: Hyperglycaemia (40 mg BIW (N = 7)): 0 (0) n (%) | Grade 4 TEAE: Hypertriglyceridaemia (40 mg BIW (N = 7)): 0 (0) n (%) | Grade 4 TEAE: Lymphocyte count decreased (40 mg BIW (N = 7)): 0 (0) n (%) | Grade 4 TEAE: Neutropenia (40 mg BIW (N = 7)): 2 (28.6) n (%) | Grade 4 TEAE: Neutrophil count decreased (40 mg BIW (N = 7)): 0 (0) n (%) | Grade 4 TEAE: Parkinsonism (40 mg BIW (N = 7)): 0 (0) n (%) | Grade 4 TEAE: Pyrexia (40 mg BIW (N = 7)): 0 (0) n (%) | Grade 4 TEAE: Rash generalized (40 mg BIW (N = 7)): 0 (0) n (%)
